According to ChEMBL document CHEMBL1955746, “Synthesis and P2Y₂ receptor agonist activities of uridine 5'-phosphonate analogues” (Bioorg Med Chem, 2012):
The source made the active and inactive calls. No cut-off for these calls is given here.

Tests used:
Format in all cases: functional, cell-based
[1] = molecular target: P2Y purinoceptor 6 (Homo sapiens) (UniProt Q15077); assay: Agonist activity at human P2Y6 receptor expressed in human 1321N1 cells assessed as stimulation of PLC-induced [3H]inositol phosphate production at 100 uM after 30 mins by scintillation counting
Summary of the method: (§1)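 Retrovirally generated stable 1321N1 lines labelled 16 h with 1.0 μCi [3H]myo-inositol in inositol-free DMEM. Analogues at 100 μM, 30 min at 37°C in Hepes pH 7.3/HBSS with LiCl. Total [3H]inositol phosphates taken by formic acid extraction and Dowex anion exchange, then scintillation counting. P2Y2 and P2Y4 responses expressed as % of 100 nM UTP; P2Y6 as % of 1 μM UDP. Mean ± S.E.M., ≥3 experiments.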

P2Y purinoceptor 2 [2] = molecular target: T1, P2Y purinoceptor 2 (Homo sapiens, UniProt P41231); assay: Agonist activity at human P2Y2 receptor expressed in human 1321N1 cells assessed as stimulation of PLC-induced [3H]inositol phosphate production at 100 uM after 30 mins by scintillation counting relative to UTP; summary of the method: as §1
P2Y purinoceptor 2 [3] = molecular target: T1, P2Y purinoceptor 2; assay: Agonist activity at human P2Y2 receptor expressed in human 1321N1 cells assessed as stimulation of PLC-induced [3H]inositol phosphate production after 30 mins by scintillation counting
Summary of the method: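 Stable 1321N1 astrocytoma lines made by retroviral expression of the receptor. Cells plated 20,000/well two days ahead and labelled 16 h in serum-free, inositol-free DMEM with 1.0 μCi [3H]myo-inositol. Agonist added in HBSS with 100 mM Hepes pH 7.3 (five-fold stock) and 50 mM LiCl, 30 min at 37°C. Stopped with cold 50 mM formic acid, neutralized, Dowex columns. EC50 by non-linear regression, triplicates, ≥3 experiments.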

[4] = molecular target: P2Y purinoceptor 4 (Homo sapiens) (UniProt P51582); assay: Agonist activity at human P2Y4 receptor expressed in human 1321N1 cells assessed as stimulation of PLC-induced [3H]inositol phosphate production at 100 uM after 30 mins by scintillation counting; summary of the method: as §1
Chain of P2Y purinoceptor 4 (Homo sapiens) (P51582 whole entry): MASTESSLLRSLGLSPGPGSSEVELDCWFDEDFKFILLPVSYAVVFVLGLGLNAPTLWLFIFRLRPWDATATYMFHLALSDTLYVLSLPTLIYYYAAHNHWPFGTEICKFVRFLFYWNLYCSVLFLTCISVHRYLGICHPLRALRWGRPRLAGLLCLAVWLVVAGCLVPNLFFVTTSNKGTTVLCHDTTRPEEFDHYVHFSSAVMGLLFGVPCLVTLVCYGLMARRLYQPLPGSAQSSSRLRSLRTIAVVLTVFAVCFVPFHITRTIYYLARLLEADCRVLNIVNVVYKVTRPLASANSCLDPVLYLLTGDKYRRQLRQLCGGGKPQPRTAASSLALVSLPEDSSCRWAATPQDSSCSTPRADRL

T1 sequence (P41231 whole entry): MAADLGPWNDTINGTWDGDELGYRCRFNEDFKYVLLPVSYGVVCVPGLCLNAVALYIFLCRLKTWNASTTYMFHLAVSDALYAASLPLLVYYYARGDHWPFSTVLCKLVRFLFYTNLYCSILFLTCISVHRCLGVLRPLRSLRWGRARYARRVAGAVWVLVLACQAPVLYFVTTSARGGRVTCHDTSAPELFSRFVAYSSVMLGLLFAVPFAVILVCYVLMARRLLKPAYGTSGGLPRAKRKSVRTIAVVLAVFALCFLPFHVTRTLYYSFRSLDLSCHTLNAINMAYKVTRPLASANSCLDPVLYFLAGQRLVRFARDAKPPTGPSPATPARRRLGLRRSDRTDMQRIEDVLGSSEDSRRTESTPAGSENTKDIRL
Chain of P2Y purinoceptor 6 (Homo sapiens) (Q15077 whole entry): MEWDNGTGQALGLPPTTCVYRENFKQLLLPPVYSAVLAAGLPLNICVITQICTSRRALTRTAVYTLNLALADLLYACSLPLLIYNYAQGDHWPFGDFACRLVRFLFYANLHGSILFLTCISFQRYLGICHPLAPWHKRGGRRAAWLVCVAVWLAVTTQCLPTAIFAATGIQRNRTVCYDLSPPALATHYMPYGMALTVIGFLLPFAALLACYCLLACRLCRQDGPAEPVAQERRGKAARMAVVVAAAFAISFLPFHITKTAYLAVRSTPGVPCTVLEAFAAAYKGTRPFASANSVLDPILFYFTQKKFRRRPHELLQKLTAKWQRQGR

| SMILES | Activity [1] | Emax (P2Y purinoceptor 2 [2]) | EC50 (P2Y purinoceptor 2 [3]) | Activity [4] |
| --- | --- | --- | --- | --- |
| O=c1ccn([C@@H]2O[C@H](COP(=O)(O)OP(=O)(O)O)[C@@H](O)[C@H]2O)c(=O)[nH]1 | inactive | – | – | – |
| O=c1[nH]c(=O)n([C@@H]2O[C@H](CCP(=O)(O)O)[C@@H](O)[C@H]2O)cc1/C=C/c1ccccc1 | inactive | 41% | 3100 nM | inactive |
| O=c1ccn([C@@H]2O[C@H](OCP(=O)(O)O)[C@@H](O)[C@H]2O)c(=O)[nH]1 | inactive | 19% | > 20000 nM | inactive |
| N[C@@H]1[C@H](O)[C@@H](CCP(=O)(O)O)O[C@H]1n1ccc(=O)[nH]c1=O | inactive | 9% | > 20000 nM | inactive |
| O=c1ccn([C@@H]2O[C@H](CCP(=O)(O)O)[C@@H](O)[C@H]2O)c(=O)[nH]1 | – | 32% | 5100 nM | – |
| O=c1[nH]c(=O)n([C@@H]2O[C@H](CCP(=O)(O)O)[C@@H](O)[C@H]2O)cc1-c1csc2ccccc12 | inactive | 45% | > 20000 nM | inactive |
| O=c1ccn([C@@H]2O[C@H](CCP(=O)(O)O)[C@@H](O)[C@H]2Cl)c(=O)[nH]1 | inactive | 9% | > 20000 nM | inactive |
| O=c1ccn([C@H]2[C@H](O)[C@H](O)[C@]3(CCP(=O)(O)O)C[C@H]23)c(=O)[nH]1 | – | – | 4000 nM | – |

The next lines start with the values.

| Activity [1] | Emax (P2Y purinoceptor 2 [2]) | EC50 (P2Y purinoceptor 2 [3]) | Activity [4] | SMILES |
| --- | --- | --- | --- | --- |
| inactive | 43% | 400 nM | inactive | O=c1[nH]c(=O)n([C@@H]2O[C@H](CCP(=O)(O)O)[C@@H](O)[C@H]2O)cc1-c1ccc(F)cc1 |
| inactive | 45% | 700 nM | inactive | O=c1[nH]c(=O)n([C@@H]2O[C@H](CCP(=O)(O)O)[C@@H](O)[C@H]2O)cc1-c1ccco1 |
| – | – | 20 nM | – | O=c1ccn([C@@H]2O[C@H](COP(=O)(O)OP(=O)(O)OP(=O)(O)O)[C@@H](O)[C@H]2O)c(=O)[nH]1 [URIDINE TRIPHOSPHATE] |
| inactive | 35% | 500 nM | inactive | O=c1[nH]c(=O)n([C@@H]2O[C@H](CCP(=O)(O)O)[C@@H](O)[C@H]2O)cc1-c1cccs1 |
| inactive | 41% | 1000 nM | inactive | Cc1ccc(-c2cn([C@@H]3O[C@H](CCP(=O)(O)O)[C@@H](O)[C@H]3O)c(=O)[nH]c2=O)cc1 |
| inactive | 53% | 1500 nM | inactive | O=c1[nH]c(=O)n([C@@H]2O[C@H](CCP(=O)(O)O)[C@@H](O)[C@H]2O)cc1-c1ccccc1 |
| inactive | 54% | 2100 nM | inactive | O=c1[nH]c(=O)n([C@@H]2O[C@H](CCP(=O)(O)O)[C@@H](O)[C@H]2O)cc1-c1ccc2ccccc2c1 |
